Tb MetRS inh: blocks T. brucei methionyl-tRNA synthetase activity. inhibition, % at 11.9 µM. 0.4% of 360,000 active. purified T. brucei MetRS, ATP depletion, Kinase-Glo luminescence. AID 624268;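 active = inhibition above a per-plate cutoff of the control wells' mean inhibition plus 3 SD, cut at about 5.5% in these data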;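 note: 0% = DMSO wells median and 100% = median of wells with control inhibitor compound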
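Test system – parasite MetRS enzyme · Reagent – substrates ATP, L-methionine and bulk Escherichia coli tRNA · Doses – 11.9 µM compound single dose, 0.9% DMSO · Times – 15 min enzyme-compound preincubation, 2 h reaction, 10 min detection, 25 °C · Signal – Kinase-Glo luminescence, ATP depletion format · Controls – DMSO-only wells as low control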
PG9 Ab binder: PG9 antibody binding by small molecule; TR-FRET gp120-PG9 antibody binding; inhibition, % at 6.7 µM; 0.43% of 360,000 active; AID 624416; in the data active = inhibition above about 8.5%
NR1D1 modulator: modulators of human Rev-erb alpha DNA binding | P20393 | Rev-erbα–FITC-DNA binding, fluorescence polarization, 90 min | activity, % at 10 µM | 0.79% of 370,000 active;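 active = activity above about 14%, limit read from the data; passing the limit was not always enough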;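 note: 0% = DMSO wells with 35 nM protein and 100% = DMSO wells with 750 nM protein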
Target sequence (P20393 whole entry, looked up): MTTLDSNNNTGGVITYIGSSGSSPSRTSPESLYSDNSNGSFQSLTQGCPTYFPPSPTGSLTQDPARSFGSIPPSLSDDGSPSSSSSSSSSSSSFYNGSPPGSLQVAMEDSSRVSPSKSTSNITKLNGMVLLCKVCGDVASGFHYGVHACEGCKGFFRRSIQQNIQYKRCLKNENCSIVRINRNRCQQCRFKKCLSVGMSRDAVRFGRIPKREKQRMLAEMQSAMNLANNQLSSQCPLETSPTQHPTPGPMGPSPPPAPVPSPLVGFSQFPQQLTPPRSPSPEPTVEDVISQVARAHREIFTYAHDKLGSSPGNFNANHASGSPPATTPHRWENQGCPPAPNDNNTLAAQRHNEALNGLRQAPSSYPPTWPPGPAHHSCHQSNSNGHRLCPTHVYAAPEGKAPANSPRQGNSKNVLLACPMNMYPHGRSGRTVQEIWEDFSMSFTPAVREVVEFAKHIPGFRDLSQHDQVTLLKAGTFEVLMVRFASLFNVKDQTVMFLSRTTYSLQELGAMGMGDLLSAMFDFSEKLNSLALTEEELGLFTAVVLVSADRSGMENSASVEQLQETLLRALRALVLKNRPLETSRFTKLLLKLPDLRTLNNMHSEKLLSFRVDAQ
Rin1 Abl inh: inhibitors of human Rin1-Abl protein interaction; 0.4% of 360,000 active; P00519+Q13671; inhibition, % at 7.35 µM; AID 588664; TR-FRET Rin1/Abl binding, biochemical; in the data active = inhibition above about 5%, passing the limit was not always enough
Rev-erbA confirm: confirmation of modulators of human Rev-erb alpha DNA binding; shares compounds with NR1D1 modulator; Rev-erb alpha FITC-DNA binding, fluorescence polarization, 90 min; activation, % at 25 µM; 61% of 3,000 active;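 active = activation at or above a set limit, or at least 3 SD above the negative control mean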;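 note: 0% = 35 nM protein with DMSO and 100% = 750 nM protein high control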
RORg DNA counter: counter-screen for Rev-erb alpha modulators: RORgamma DNA binding | 8% of 910 active | AID 1259320 | purified RORgamma protein-FITC-DNA binding, fluorescence polarization | shares compounds with NR1D1 modulator | IC50, µM;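 active = Compounds whose fitted half-maximal concentration for disrupting protein-DNA binding is below 10 micromolar; the record names Rev-erb in its text, so the target is in doubt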
* marks the source's active call; other numbers are inactive results; . = not tested or not shown. In the library only some 1.8% were active in any assay of this set; here they are far more common.

SMILES | Tb MetRS inh | PG9 Ab binder | NR1D1 modulator | Rin1 Abl inh | Rev-erbA confirm | others
Cc1ccc(C2CCC3(CCC(=O)N3CCOC(=O)Nc3ccc(Br)cc3)CC2)cc1 (configuration not stated) | . | . | -1 | . | .
CSc1ccccc1NC(=O)c1ccc(N2CCCC2=O)cc1 | 0 | -1 | 1 | 3 | .
O=c1c2ccccc2nc2sc3ccccc3n12 | -2 | -1 | 22* | 2 | 32* | RORg DNA counter=>40
COc1ccc(-c2nc3ccc(Br)cn3c2Cc2cccc(F)c2)cc1OC | 0 | 4 | 18* | -20 | 3
Clc1ccccc1NN(Cc1ccccn1)c1ccccc1Cl | 0 | 1 | 2 | 0 | .
CN1C(=O)N(C)c2ccc(Br)c3cccc1c23 | 0 | -2 | 89* | 1 | 81* | RORg DNA counter=>40
O=C(Nc1ccnc(-c2cccnc2)n1)c1ccc(Cl)cc1 | 0 | -1 | 45* | -2 | 41* | RORg DNA counter=>40
Cn1cc(-c2nnnn2-c2ccc(Cl)cc2)c(C(F)(F)F)n1 | -1 | -3 | 1 | 2 | .
Cc1nc(NC(=O)c2ccc(Cl)cc2)sc1Cc1ccc2c(c1)OCO2 | 0 | 1 | 30* | 0 | 6
CCOC(=O)Cn1c(=NC(=O)c2cccs2)sc2cc(C(=O)OC)ccc21 | 0 | 1 | 85* | -2 | 75* | RORg DNA counter=>40
CCCCC/C=C/CCC(=O)N[C@H]1[C@H](Oc2c3cc4cc2Oc2ccc(cc2Cl)[C@@H](O[C@@H]2O[C@H](CO)[C@@H](O)[C@H](O)[C@H]2NC(C)=O)[C@@H]2NC(=O)[C@H](NC(=O)[C@@H]4NC(=O)[C@H]4NC(=O)C(Cc5ccc(c(Cl)c5)O3)NC(=O)[C@H](N)c3ccc(O)c(c3)Oc3cc(O)cc4c3)c3ccc(O)c(c3)-c3c(O[C@@H]4O[C@H](CO)[C@@H](O)[C@H](O)[C@@H]4O)cc(O)cc3[C@@H](C(=O)O)NC2=O)O[C@H](CO)[C@@H](O)[C@@H]1O | . | . | -4 | . | .
C=CCN(Cc1ccc(OC)cc1OC)C(C#CCCCC)c1ccccc1 (configuration not stated) | . | . | 2 | . | .
CN(C(=O)COC(=O)CNC(=O)c1sc2ccccc2c1Cl)C1CCS(=O)(=O)C1 (configuration not stated) | 0 | 1 | -6 | -3 | .
CCOC(=O)c1sc(NC(=O)c2ccccc2F)c(C(N)=O)c1C | -1 | 8 | 20* | -1 | 13
CC1(C)Cc2c(sc3nnn(Cc4ccc(Cl)cc4)c(=O)c23)CO1 | 0 | -2 | 0 | 2 | .
COC(=O)C[C@@H]1CC[C@@H]2[C@@H](COc3ccc(NC(=O)Nc4ccccc4)cc3C(=O)N2C)O1 | . | . | -4 | . | .
CCN(CC)C1=CC2=CC(=C(C#N)C#N)CCC2CC1 (configuration not stated) | 3 | -7 | 66* | -29 | 24*
Cc1cc2nc(SCC(=O)Nc3nonc3C)c3c(c2cc1C)CCCC3 | 0 | 1 | 103* | 2 | 81*
CC(=O)Nc1ccc(-c2ccnc(-c3ccc(NC(C)=O)cc3)n2)cc1 | 1 | 8 | 20* | 2 | 4
COCCN(C(=O)COC(=O)C1CC(=O)N(c2ccc(C)cc2)C1)c1c(N)n(Cc2ccccc2)c(=O)[nH]c1=O (configuration not stated) | 0 | -1 | -2 | 1 | .
O=C1C(=O)N(Cc2ccncc2)C(c2cccc(O)c2)/C1=C(\O)c1ccc2c(c1)OCCO2 (configuration not stated) | -1 | 8 | 1 | -5 | .
CC1CCN(S(=O)(=O)c2ccc3nc(N4CCN(c5ccccc5)CC4)ccc3c2)CC1 | . | 1 | 92* | . | 57* | RORg DNA counter=>40
N#CCOc1ccccc1CNC[C@H]1O[C@@H](n2cnc(C(N)=O)n2)[C@H](O)[C@@H]1O | -1 | 1 | 16* | 0 | -7
C=CCOc1ccc(/C(O)=C2\C(=O)C(=O)N(CCN(C)C)C2c2cccs2)cc1 (configuration not stated) | 0 | -1 | 29* | -2 | 35* | RORg DNA counter=>40
COc1ccc2nc(SCC(=O)Nc3cc(C)on3)c(C#N)cc2c1 | -1 | -5 | 61* | 4 | 27*
Oc1ccc2ccccc2c1N=Nc1ccccc1F | 0 | 1 | 19* | -1 | 5
COc1ccccc1NC(=O)Cn1c(=O)n(-c2ccccc2)c(=O)c2oc3ccccc3c21 | 0 | -1 | 20* | -2 | 23*
Cc1ccccc1Cn1cc(NC(=O)c2cc(-c3cccs3)on2)cn1 | 0 | 5 | 20* | 2 | 5
COc1ccc(CNCC#Cc2ccc(C(F)(F)F)cc2)c(OC)c1 | . | . | -5 | . | .

Screens: PubChem, several laboratories
